Source: ChEMBL document CHEMBL4765352, “Discovery of AdipoRon analogues as novel AMPK activators without inhibiting mitochondrial complex I” (Eur J Med Chem, 2020)
Calls of active or inactive are those of the source. The rule behind the calls is not given here.

What was measured:
[1] = Induction of cardiac hypertrophy in normal lean C57BL/6 mouse at 100 mg/kg, ig administered for 4 weeks; assay type: organism-based; settings: in vivo, po, 672 h
Procedure, shortened: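 Male C57BL/6 mice, 9 weeks old, dosed intragastrically daily for 4 weeks. After saline perfusion, organ weights and tibia length were recorded. Heart pieces were fixed in 4% paraformaldehyde, embedded in paraffin and stained with periodic acid-Schiff to show glycogen.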

Huh-7 = assay: Activation of AMPK in human HuH-7 cells assessed as increase in AMPK phosphorylation at 1 to 20 uM measured after 2 to 12 hrs by Western blotting analysis; assay type: cell-based; settings: filed as activator, dose 1-20 µM, time 2-12 hrs
Procedure, shortened: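 HepG2 and HuH-7 cells in medium with 10% FBS and penicillin/streptomycin at 37 °C, 5% CO₂. Treated with a range of concentrations for 2 h, or with 10 μM over a time course. Cells lysed in RIPA buffer with protease/phosphatase inhibitors; ~30 µg protein per lane blotted for p-AMPK, AMPK, p-ACC, ACC, with GAPDH or β-actin as loading control. Detected by ECL.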

Mus musculus = assay: Hypoglycemic activity in 6 hrs fasted normal lean C57BL/6 mouse assessed as reduction in blood glucose level at 100 mg/kg, ig pretreated for 2 hrs followed by glucose challenge and measured up to 90 mins post glucose challenge starting from 120 mins prior to […] by IPGTT; assay type: functional, organism-based; settings: time 210.0 min
Procedure, shortened: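 C57BL/6 mice (male, 8-10 weeks, n=6 per group) fasted 6 h, then given compound or vehicle intragastrically. Two hours later, 20% glucose was injected i.p. at 2 g/kg. Tail-vein glucose read by glucometer at -120, 0, 20, 40, 60 and 90 min, and net AUC calculated. Doses were 25, 50 and 100 mg/kg.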

[2] = Metabolic stability in ICR/CD-1 mouse liver microsomes assessed as intrinsic clearance preincubated for 5 mins followed by NADPH addition and measured up to 45 mins by LC/MS analysis; assay type: ADME, Microsome; settings: time 50 min, read-out: CLH
Procedure, shortened: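 Compound and liver microsomes in preheated potassium phosphate buffer, held at 37 °C for 5 min. Reaction started with NADPH and stopped at 0, 5, 15, 30 and 45 min with acetonitrile containing tolbutamide internal standard. Samples centrifuged at 6000 rpm for 15 min, supernatant analysed by LC/MS. Ketanserin run as assay control. Performed by a contract lab.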

[3] = Induction of cardiac hypertrophy in db/db mouse assessed as increase in cardiac glycogen accumulation at 100 mg/kg, ig administered for 10 weeks; assay type: organism-based; settings: in vivo, po, 1680 h
[4] = Toxicity in db/db mouse assessed as effect on body weight at 100 mg/kg, ig administered for 10 weeks; assay type: organism-based; settings: in vivo, po, 1680 h
Procedure, shortened: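 db/db mice, 5 weeks old, grouped by matching baseline blood glucose and body weight. Dosed intragastrically once daily at 100 mg/kg in 0.5% methylcellulose; vehicle-treated db/db and db/m mice served as controls. Body weight and fasting blood glucose measured weekly. Serum ALT and AST measured after 10 weeks. Data given as mean ± SEM.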

Question: For `CC(C)(Oc1ccc(Cl)cc1)C(=O)Nc1ccc(OCc2ccc(C#N)cc2)cc1`, which Activity [1] is on record?
Answer: Non-Toxic

Question: What about the Activity (Huh-7) of the same molecule?
Answer: Active

Question: What about the Activity (Mus musculus) of the same molecule?
Answer: Active

Question: And the CLint scaled [2]?
Answer: 152 mL/min/kg

Question: And the Activity [3]?
Answer: Non-Toxic

Question: And the Activity [4]?
Answer: Non-Toxic
